In ChEMBL document CHEMBL1255265, “Linezolid and tiamulin cross-resistance in Staphylococcus aureus mediated by point mutations in the peptidyl transferase center” (2008):
Values after ≈ are worked out from the molar mass of the structure shown.

Assays:
Escherichia coli [1] = assay: Antimicrobial activity against Escherichia coli KM87-88 harboring Arg141Ser mutation in rplC gene by agar dilution method in presence of 16 ug/ml polymyxin B nonapeptide; assay type: functional
Summary of the method: (§1)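 MIC by agar dilution following BSAC guidelines in Mueller-Hinton medium. For E. coli, the medium was supplemented with 16 μg/ml polymyxin B nonapeptide to permeabilize the gram-negative envelope.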

Staphylococcus aureus [2] = assay: Antimicrobial activity against Staphylococcus aureus KM187+198 harboring G2576U mutation in 23S rRNA by agar dilution method; assay type: functional
Summary of the method: (§2)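 S. aureus MICs were determined by agar dilution per BSAC guidelines in Mueller-Hinton medium, without supplement.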

Staphylococcus aureus [3] = assay: Antimicrobial activity against Staphylococcus aureus NRS120 clinical isolate harboring G2576U mutation in 23S rRNA by agar dilution method; assay type: functional; summary of the method: as §2
Escherichia coli [4] = assay: Antimicrobial activity against Escherichia coli KM69-73 harboring G2447U mutation in 23S rRNA by agar dilution method in presence of 16 ug/ml polymyxin B nonapeptide
Escherichia coli [5] = assay: Antimicrobial activity against Escherichia coli KM85-86 harboring Lys157Gln mutation in rplC gene by agar dilution method in presence of 16 ug/ml polymyxin B nonapeptide; assay type: functional; summary of the method: as §1
Escherichia coli [6] = assay: Antimicrobial activity against Escherichia coli KM55-68 harboring G2576U mutation in 23S rRNA by agar dilution method in presence of 16 ug/ml polymyxin B nonapeptide; assay type: functional; summary of the method: as §1
Escherichia coli [7] = assay: Antimicrobial activity wild type Escherichia coli SQ110 by agar dilution method in presence of 16 ug/ml polymyxin B nonapeptide; assay type: functional; summary of the method: as §1
Escherichia coli [8] = assay: Antimicrobial activity against Escherichia coli KM75-84 harboring Gly153Arg mutation in rplC gene by agar dilution method in presence of 16 ug/ml polymyxin B nonapeptide; assay type: functional; summary of the method: as §1
Escherichia coli [9] = assay: Antimicrobial activity against Escherichia coli KM74 harboring U2500A mutation in 23S rRNA by agar dilution method in presence of 16 ug/ml polymyxin B nonapeptide; assay type: functional; summary of the method: as §1
Escherichia coli [10] = assay: Antimicrobial activity wild type Escherichia coli SQ110 by agar dilution method; assay type: functional
Staphylococcus aureus [11] = assay: Antimicrobial activity against Staphylococcus aureus NRS121 clinical isolate harboring G2576U mutation in 23S rRNA by agar dilution method; assay type: functional; summary of the method: as §2
Staphylococcus aureus [12] = assay: Antimicrobial activity against Staphylococcus aureus NRS119 clinical isolate harboring G2576U mutation in 23S rRNA by agar dilution method; assay type: functional; summary of the method: as §2
Escherichia coli [13] = assay: Antimicrobial activity against Escherichia coli KM89-94 harboring G2576U mutation in 23S rRNA by agar dilution method in presence of 16 ug/ml polymyxin B nonapeptide; assay type: functional; summary of the method: as §1
Staphylococcus aureus [14] = assay: Antimicrobial activity against mutS-expressing Staphylococcus aureus RN4220 measured after 1 day of subculturing by agar dilution method; assay type: functional; conditions: RN4220, 24 h
Summary of the method: (§3)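 Resistant mutants were selected by serial subculture in Mueller-Hinton medium containing antibiotic, and time to emergence of resistance was recorded. MICs were determined by agar dilution per BSAC guidelines.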

Escherichia coli [15] = assay: Antimicrobial activity against tiamulin resistant Escherichia coli SQ110 by agar dilution method; assay type: functional
Staphylococcus aureus [16] = assay: Antimicrobial activity against Staphylococcus aureus RN4220 by agar dilution method; assay type: functional; summary of the method: as §2
Staphylococcus aureus [17] = assay: Antimicrobial activity against tiamulin resistant Staphylococcus aureus 8325-4 after 1 day of subculturing by agar dilution method; assay type: functional; conditions: 8325-4, 24 h; summary of the method: as §3
Staphylococcus aureus [18] = assay: Antimicrobial activity against Staphylococcus aureus KM164-165 harboring Gly155Arg mutation in rplC gene by agar dilution method; assay type: functional; summary of the method: as §2
Staphylococcus aureus [19] = assay: Antimicrobial activity against Staphylococcus aureus KM168 harboring Arg149Ser mutation in rplC gene by agar dilution method; assay type: functional; summary of the method: as §2
Staphylococcus aureus [20] = assay: Antimicrobial activity against Staphylococcus aureus KM166-167 harboring Ser158Leu mutation in rplC gene by agar dilution method; assay type: functional; summary of the method: as §2
Staphylococcus aureus [21] = assay: Antimicrobial activity against wild type Staphylococcus aureus RN4220 measured after 2 days of subculturing by agar dilution method; assay type: functional; conditions: RN4220, 48 h; summary of the method: as §3

Structure (SMILES): CC(=O)NC[C@H]1CN(c2ccc(N3CCOCC3)c(F)c2)C(=O)O1 [LINEZOLID]
- MIC (Escherichia coli [1]): 16 µg/mL
- MIC (Staphylococcus aureus [2]): 64 µg/mL (≈ 190 µM)
- MIC (Staphylococcus aureus [3]): 64 µg/mL (≈ 190 µM)
- MIC (Escherichia coli [4]): 64 µg/mL
- MIC (Escherichia coli [5]): 16 µg/mL
- MIC (Escherichia coli [6]): 64 µg/mL
- MIC (Escherichia coli [7]): 16 µg/mL
- MIC (Escherichia coli [8]): 16 µg/mL
- MIC (Escherichia coli [9]): 64 µg/mL
- MIC (Escherichia coli [10]): 256 µg/mL (≈ 759 µM)
- MIC (Staphylococcus aureus [11]): 64 µg/mL (≈ 190 µM)
- MIC (Staphylococcus aureus [12]): 64 µg/mL (≈ 190 µM)
- MIC (Escherichia coli [13]): 64 µg/mL

Structure (SMILES): C=C[C@]1(C)C[C@@H](OC(=O)CSCCN(CC)CC)[C@]2(C)[C@H](C)CC[C@]3(CCC(=O)[C@H]32)[C@@H](C)[C@@H]1O [TIAMULIN]
- MIC (Staphylococcus aureus [14]): 2 µg/mL (≈ 4.05 µM)
- MIC (Escherichia coli [15]): 128 µg/mL (≈ 259 µM)
- MIC (Escherichia coli [1]): 64 µg/mL
- MIC (Staphylococcus aureus [16]): 1 µg/mL (≈ 2.03 µM)
- MIC (Staphylococcus aureus [2]): 16 µg/mL (≈ 32.4 µM)
- MIC (Staphylococcus aureus [3]): 32 µg/mL (≈ 64.8 µM)
- MIC (Escherichia coli [4]): 64 µg/mL
- MIC (Escherichia coli [5]): 32 µg/mL
- MIC (Staphylococcus aureus [17]): 1 µg/mL (≈ 2.03 µM)
- MIC (Escherichia coli [6]): 64 µg/mL
- MIC (Staphylococcus aureus [18]): 8 µg/mL (≈ 16.2 µM)
- MIC (Escherichia coli [7]): 8 µg/mL
- MIC (Staphylococcus aureus [19]): 8 µg/mL (≈ 16.2 µM)
- MIC (Staphylococcus aureus [20]): 16 µg/mL (≈ 32.4 µM)
- MIC (Escherichia coli [8]): 32 µg/mL
- MIC (Escherichia coli [9]): 64 µg/mL
- MIC (Staphylococcus aureus [11]): 32 µg/mL (≈ 64.8 µM)
- MIC (Staphylococcus aureus [21]): 1 µg/mL (≈ 2.03 µM)
- MIC (Staphylococcus aureus [12]): 32 µg/mL (≈ 64.8 µM)
- MIC (Escherichia coli [13]): 64 µg/mL
